Screening results: PubChem, several laboratories
p97 ATPase inh = inhibitors of human p97 ATPase. recombinant p97 ATPase, Kinase-Glo ATP luminescence, 3 h. 0.42% of 220,000 active. P55072. inhibition, % at 8 µM; in the data active = inhibition above about 15%;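 note: 0% = DMSO vehicle and 100% = wells lacking enzyme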
Target sequence (P55072 whole entry, looked up): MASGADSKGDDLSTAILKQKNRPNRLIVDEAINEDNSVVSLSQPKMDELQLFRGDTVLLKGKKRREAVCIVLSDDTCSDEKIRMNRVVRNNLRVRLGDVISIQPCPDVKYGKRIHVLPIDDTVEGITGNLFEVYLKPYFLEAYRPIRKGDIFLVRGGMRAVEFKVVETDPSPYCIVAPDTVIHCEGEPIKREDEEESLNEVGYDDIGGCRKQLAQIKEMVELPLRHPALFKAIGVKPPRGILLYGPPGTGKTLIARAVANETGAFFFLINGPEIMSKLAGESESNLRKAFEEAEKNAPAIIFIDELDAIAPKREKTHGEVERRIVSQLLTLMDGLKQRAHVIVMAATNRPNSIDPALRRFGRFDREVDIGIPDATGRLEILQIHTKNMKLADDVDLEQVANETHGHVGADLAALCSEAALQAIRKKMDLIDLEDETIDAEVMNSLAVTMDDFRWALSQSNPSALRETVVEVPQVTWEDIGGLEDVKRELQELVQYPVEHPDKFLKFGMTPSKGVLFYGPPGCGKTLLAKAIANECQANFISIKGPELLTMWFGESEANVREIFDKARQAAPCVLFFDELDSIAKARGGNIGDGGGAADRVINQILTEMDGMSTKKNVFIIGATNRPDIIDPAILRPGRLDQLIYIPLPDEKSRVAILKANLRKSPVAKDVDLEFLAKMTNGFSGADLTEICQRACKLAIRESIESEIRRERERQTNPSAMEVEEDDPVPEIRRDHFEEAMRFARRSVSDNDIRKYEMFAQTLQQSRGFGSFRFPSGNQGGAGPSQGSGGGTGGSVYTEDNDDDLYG
CHOP inh = inhibitors of CHOP induction in ER stress response | CHO-K1 CHOP-promoter luciferase, tunicamycin-induced, 15-18 h | 3.8% of 220,000 active | inhibition, % at 10 µM | AID 2732;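 active = compounds that reduced the stress-induced luciferase reporter signal by more than about 70% of percent inhibition, limit read from the data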;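 note: 0% = tunicamycin plus vehicle and 100% = wells without tunicamycin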
PfM18AAP inh = blocks P. falciparum M18 aspartyl aminopeptidase | AID 1822 | recombinant PfM18AAP, H-Glu-NHMec fluorogenic cleavage | inhibition, % at 7.35 µM | 1.2% of 290,000 active;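 active = inhibition above the campaign mean inhibition over all tested compounds plus 3 SD, cut at about 28% in these data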;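 note: 0% = plate median of test compound wells and 100% = 2 mM ZnCl2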
NS3 helicase inh = blocks Hepatitis C virus NS3 helicase unwinding. NS3 helicase DNA unwinding, Cy5 molecular beacon fluorescence. inhibition, % at 10.9 µM. 0.56% of 290,000 active. AID 1800;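 active = inhibition above the mean of all tested compounds plus 3 SD, set per campaign, cut at about 35% in these data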;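 note: 0% = DMSO wells and 100% = thioflavine S control wells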
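Test system: hepatitis C virus NS3 helicase domain fragment enzyme. Also added: annealed dual-labelled DNA beacon duplex, ATP-started. Timing: 60 min unwinding reaction at 25 °C after ATP addition. Technique: Cy5 fluorescence. Measure: % inhibition of unwinding.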
UPR XBP1 act = activators of adaptive arm of unfolded protein response (XBP1) | CHO-XBP1 luciferase reporter, IRE1-XBP1 UPR activation, luminescence; percent of tunicamycin response, DMSO as zero | activation, % at 20 µM | 0.33% of 330,000 active;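 active = versus positive control, 20 µM dose yields 30% or more activation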;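 note: 100% = tunicamycin at 10 µg/mL and 0% = DMSO only wells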
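Signal: luciferase luminescence; Assay system: CHO-XBP1 luciferase reporter cells; Amount: one thousand reporter cells per well; Dosing: 20 µM single concentration, DMSO 1%; Benchmarks: high control tunicamycin 10 µg/mL final, low control DMSO vehicle only; Schedule: 6 h compound exposure at 37 °C, 5% CO2; Evaluation: percent activation relative to tunicamycin reference.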
UPR CHOP act = activators of apoptotic arm of unfolded protein response (CHOP); CHO-CHOP luciferase reporter, UPR activation, luminescence; percent of tunicamycin response over DMSO baseline; activation, % at 10 µM; 0.34% of 330,000 active; AID 449763;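 active = at 10 µM dose, activation of 40% or more, normalized to positive control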;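 note: 100% = tunicamycin at 10 µg/mL and 0% = DMSO alone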
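System: CHO CHOP reporter cells. Amount: 500 cells per well. Buffer or medium: F12 medium, 10% FBS. Compound dosing: one dose, 10 µM in 0.5% DMSO. Incubation: 6 h compound exposure at 37 °C after overnight seeding. Technique: Steady-Glo luciferase luminescence. Benchmarks: tunicamycin and DMSO controls.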
Active calls of the source: *; nt = not tested or not shown. A selection: hits, their analogues and other compounds. The true share with any hit is near 4.5%.

SMILES	p97 ATPase inh	CHOP inh	PfM18AAP inh	NS3 helicase inh	UPR XBP1 act	UPR CHOP act
CCc1ccc(CN2CCC(n3nccc3NC(=O)Cc3ccccc3)CC2)o1	nt	nt	-5	-6	-4	2
Cc1ccc2c(c1)C(=O)C(=O)N2Cc1ccc(F)cc1	nt	nt	nt	nt	7	1
OCC1(Cc2ccccc2)CCN(Cc2cnc(-c3ccc(Cl)cc3)nc2)CC1	-3	73*	4	-11	0	1
CO/N=C/c1ccc(N2CCCC2)c([N+](=O)[O-])c1	2	-14	-1	3	6	4
O=C(Oc1oc(-c2ccco2)nc1C=Nc1ccccc1)c1ccco1	1	-20	0	-6	-2	4
CC1c2[nH]c3ccccc3c2C[C@H]2C(=O)N(CCCN(C)C)CC(=O)N12 (stereo partly specified)	nt	nt	1	5	-3	1
CCOc1ccc(N2C(=O)CC(NNc3nc4ccccc4s3)C2=O)cc1 (stereo unspecified)	-3	-2	-4	-5	5	-1
Cc1cccc2nc(CSc3nc4[nH]ncc4c(=O)n3-c3ccccc3Cl)cc(=O)n12	2	19	23	4	4	1
Cc1ccc(C)c(OCCC(=O)OC(C)C(=O)Nc2c(C)n(C)n(-c3ccccc3)c2=O)c1 (stereo unspecified)	nt	nt	nt	nt	-2	0
O=S(=O)(Nc1cc(Sc2cccc3cccnc23)c(O)c2ccccc12)c1ccccc1	11	101*	13	5	nt	nt
Fc1ccc(CCNC(=S)Nc2ccc(F)c(Cl)c2)cc1	1	90*	-5	-4	-2	-1
CC1=NN(c2ccc(F)cc2)C(=O)C1C(c1cccc(O)c1)c1c(C)[nH]n(-c2ccc(F)cc2)c1=O (stereo unspecified)	33*	56	25	27	0	-1
Cc1snc(SCC(=O)c2ccc(F)cc2)c1C#N	1	-32	-2	-7	6	3
O=C(CCN1C(=O)/C(=C/C=C/c2ccccc2)SC1=S)Nc1ccccn1	0	85*	4	19	9	9
CCOC(=O)N1CCN(c2ncnc3c2oc2nc(C(C)C)c4c(c23)CCC4)CC1	2	65	1	-3	0	5
COc1ccc(N2CC(O)=C(c3nc(-c4ccc(Cl)cc4)cs3)C2=N)cc1	-3	13	-4	17	85*	19
CCC(C)C(Nc1ccc(C(=O)OC)cc1[N+](=O)[O-])C(=O)OC (stereo unspecified)	4	89*	3	-4	0	2
FC(F)(F)c1nc(N2CCCC2)ncc1-c1nnnn1-c1ccccc1	-2	72*	-3	-5	0	2
CN(C)CCCNC(=O)/C(=C\c1ccc(-c2ccc(Br)cc2)o1)NC(=O)c1ccccc1	-7	81*	-2	-75	0	2
CC(=O)c1ccc(NC(=O)CN2C(=O)/C(=C/C=C/c3ccccc3)SC2=S)cc1	7	74*	4	27	0	1
COc1ccc([C@H]2CC(=O)C=C(c3ccc(OC)cc3OC)C2)cc1	nt	nt	nt	nt	14	4
COc1nc(N2CCCCCC2)nc(N2CCCCCC2)n1	2	88*	4	0	3	-2
Cc1nc(SCC(=O)Nc2ccccc2C(F)(F)F)c(C#N)c(C)c1CC(=O)c1ccc(Br)cc1	-8	88*	-10	10	33*	-1
Cc1cc(S(=O)(=O)N2CCCCCC2)c(Cl)cc1Cl	1	80*	10	-3	0	-1
O=c1nc(Nc2ccc(Br)cc2)sc2ccc([N+](=O)[O-])cc12	8	10	11	9	-1	0
SMILES	p97 ATPase inh	CHOP inh	PfM18AAP inh	NS3 helicase inh	UPR XBP1 act	UPR CHOP act
O=C(COC(=O)C1CC(=O)N(CCc2ccccc2)C1)c1ccc[nH]1 (stereo unspecified)	nt	nt	nt	nt	-1	0
O=C(CCNS(=O)(=O)c1ccc(Cl)cc1)Nc1ccncc1	nt	nt	-1	0	-3	-1
CSc1ccccc1NC(=O)COc1ccc(Cl)cc1	-1	77*	3	-7	2	9
Oc1cccc(/C=N/Nc2nn3cnnc3c3ccccc23)c1	-12	7	17	1	-2	0
CC(=O)Nc1ccc2oc(-c3cc(F)c(F)cc3Cl)nc2c1	1	82*	3	4	0	4
Cc1ccc(-c2nc(CSCC(=O)NCCN3CCN(Cc4ccccc4)CC3)c(C)o2)cc1	-5	75*	-7	-80	3	2
Cc1ccc(C)c(NC(=O)C(Sc2nc3ccc(C)cc3[nH]2)c2ccccc2)c1 (stereo unspecified)	-6	73*	0	-10	1	-1
C=CC(C)n1c(Br)nc2c1c(=O)[nH]c(=O)n2C (stereo unspecified)	2	-15	2	5	4	-3
CC1CCCC(C)N1/N=C/c1ccccc1Br (stereo unspecified)	nt	nt	-2	4	-2	0
O=C(CCCc1ccccc1)c1ccc2c(c1)OCCO2	-12	89*	-5	-2	-9	-9
CC(C)(C)n1nnnc1C(c1cccc(C#N)c1)N1CCC(Cc2ccccc2)CC1 (stereo unspecified)	2	80*	2	1	-3	5
Cc1cc(-n2c(C)cc(C(=O)CSc3ncnc4ccccc34)c2C)no1	4	70*	4	2	1	0
O=C(OC(C(=O)NCc1ccco1)C(OC(=O)c1ccccc1)C(=O)NCc1ccco1)c1ccccc1 (stereo unspecified)	0	94*	3	9	-2	0
Cc1ccc(S(=O)(=O)N2CCCCC2)cc1NC(=O)CN1C(=O)CN(C)C1=O	-1	86*	-14	1	-5	-1
COc1ccc2cc(CN(Cc3ccco3)C(c3nnnn3C3CCCCC3)C(C)C)c(=O)[nH]c2c1 (stereo unspecified)	4	67	13	2	1	4
CC(=O)c1ccc(N(C(=O)Cc2c[nH]c3ccccc23)C(C(=O)NC2CCCCC2)c2cccs2)cc1 (stereo unspecified)	1	-3	2	9	0	0
CC(=O)N1CCN(c2ccc(NC(=O)c3ccc([N+](=O)[O-])o3)cc2Cl)CC1	nt	nt	-4	-5	-3	73*
CCn1c(C2CC(=O)N(c3cc(C)cc(C)c3)C2)nc2ccccc21 (stereo unspecified)	0	75*	2	-10	-1	2
CC(=O)c1ccc(N2CCN(c3ccc(C(F)(F)F)cn3)CC2)cc1	0	83*	-1	-4	nt	nt
C=CCc1ccccc1OCC(O)CN1CCN(c2ccc(C)cc2)CC1 (stereo unspecified)	-5	79*	-6	-63	-3	2
COc1cc(C(=O)NCCC(=O)N2CCC3(CC2)NCCc2[nH]cnc23)cc(OC)c1OC	nt	nt	7	6	0	0
